# According to paper PMC8851455 (ACS Omega, 2022):
# Entries after “also recorded” stand apart in the source; their conditions may differ. Read-outs that look alike come from different tables or passages of the source.
# Assays:
# [1] = tested on: S. typhimurium; details: incorporation or preincubation Ames assays, 10–3333 μg/plate; cited from earlier work
# [2] = tested on: S. typhimurium TA102
# [3] = tested on: MCF-7 cells; experiment: MCF-7 cell proliferation assay; type: cell-based, human
# Summary of the method: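 MCF-7 cells exposed to test compound or E2 at six concentrations from 10–12 to 10–7 M in EA-free medium. Proliferation read as MTT product absorbance at 570 nm. Three independent trials, each in triplicate. % RME2 = 100 × (OD test − OD VC)/(max OD E2 − OD VC). EC50 from curve fitting. EEF = EC50 of E2/EC50 of sample. One-way ANOVA with Dunnett's test versus E2 at each concentration.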
# [4] = tested on: chicken embryo; experiment: Chicken embryonic assay; type: in vivo; details: egg injection, day 18
# [5] = tested on: ERβ; details: competing with E2; cited from earlier work
# [6] = tested on: S. typhimurium TA98; experiment: Ames test, strain TA98; type: cell-based, Salmonella typhimurium
# [7] = tested on: S. typhimurium tester strains (TA98, TA100, and TA102); experiment: Ames test, overall over three strains; type: cell-based, Salmonella typhimurium
# [8] = tested on: zebrafish embryos; details: cited from earlier work
# [9] = tested on: S. typhimurium TA100; experiment: Ames test, strain TA100; type: cell-based, Salmonella typhimurium
# [10] = tested on: MCF-7 cells; details: proliferative activity at 10^–7 to 10^–5 M; cited from earlier work
# [11] = tested on: ERα; details: competing with E2; cited from earlier work
# [12] = TA102 +S9, 5 × 10^–2 pmol/plate
# [13] = TA102 +S9, 5 × 10^–3 pmol/plate
# [14] = TA102 +S9, 5 × 10^–4 pmol/plate
# [15] = TA102 +S9, 5 × 10^–5 pmol/plate
# [16] = TA102 -S9, 5 × 10^–2 pmol/plate
# [17] = TA102 -S9, 5 × 10^–3 pmol/plate
# [18] = TA102 -S9, 5 × 10^–4 pmol/plate
# [19] = TA102 -S9, 5 × 10^–5 pmol/plate
# [20] = higher dose (0.5 mM: 450–500 μg/kg; E2 0.1 mM: 91 μg/kg)
# [21] = lower dose (0.05 mM: 45–50 μg/kg; E2 0.01 mM: 9.1 μg/kg)
# [22] = TA100 +S9, 5 × 10^–2 pmol/plate
# [23] = TA100 +S9, 5 × 10^–3 pmol/plate
# [24] = TA100 +S9, 5 × 10^–4 pmol/plate
# [25] = TA100 +S9, 5 × 10^–5 pmol/plate
# [26] = TA100 -S9, 5 × 10^–2 pmol/plate
# [27] = TA100 -S9, 5 × 10^–3 pmol/plate
# [28] = TA100 -S9, 5 × 10^–4 pmol/plate
# [29] = TA100 -S9, 5 × 10^–5 pmol/plate
structure (smiles),measurement,setting,value
O=c1c(-c2ccc(O)cc2)coc2cc(O)cc(O)c12 [genistein],mutagenic activity in Ames assays,[1],No mutagenic activity
same,MI,"[2]; TA102 +S9, 0.5 pmol/plate",1.1
same,number of revertants/plate (M ± SD),"[2]; TA102 +S9, 0.5 pmol/plate",336 ± 17 revertants/plate
same,MI,"[2]; TA102 +S9, 5 pmol/plate",1.0
same,number of revertants/plate (M ± SD),"[2]; TA102 +S9, 5 pmol/plate",299 ± 4 revertants/plate
same,MI,"[2]; TA102 +S9, 50 pmol/plate",1.1
same,number of revertants/plate (M ± SD),"[2]; TA102 +S9, 50 pmol/plate",324 ± 28 revertants/plate
same,MI,[2]; [12],1.0
same,number of revertants/plate (M ± SD),[2]; [12],311 ± 18 revertants/plate
same,MI,[2]; [13],1.0
same,number of revertants/plate (M ± SD),[2]; [13],312 ± 13 revertants/plate
same,MI,[2]; [14],0.9
same,number of revertants/plate (M ± SD),[2]; [14],285 ± 10 revertants/plate
same,MI,[2]; [15],0.9
same,number of revertants/plate (M ± SD),[2]; [15],290 ± 4 revertants/plate
same,MI,"[2]; TA102 -S9, 0.5 pmol/plate",1.0
same,number of revertants/plate (M ± SD),"[2]; TA102 -S9, 0.5 pmol/plate",247 ± 18 revertants/plate
same,MI,"[2]; TA102 -S9, 5 pmol/plate",0.9
same,number of revertants/plate (M ± SD),"[2]; TA102 -S9, 5 pmol/plate",240 ± 8 revertants/plate
same,MI,"[2]; TA102 -S9, 50 pmol/plate",0.8
same,number of revertants/plate (M ± SD),"[2]; TA102 -S9, 50 pmol/plate",215 ± 27 revertants/plate
same,MI,[2]; [16],0.9
same,number of revertants/plate (M ± SD),[2]; [16],222 ± 30 revertants/plate
same,MI,[2]; [17],0.8
same,number of revertants/plate (M ± SD),[2]; [17],198 ± 8 revertants/plate
same,MI,[2]; [18],0.8
same,number of revertants/plate (M ± SD),[2]; [18],196 ± 20 revertants/plate
same,MI,[2]; [19],0.8
same,number of revertants/plate (M ± SD),[2]; [19],207 ± 5 revertants/plate
same,EEF (estradiol equivalent factor),[3]; EC50 of E2 divided by that of the test compound,0.08
same,EC50,"[3]; Homo sapiens, MCF7",0.12 nM
same,max % RME2,[3]; highest % RME2 (relative maximum % E2) in test range 10^–12–10^–7 M,48%
same,LSI (liver somatic index),[4]; [20],2.12 ± 0.14%
same,malformation rate,[4]; [20],0.0%
same,mortality rate,[4]; [20],50%
same,number of dead chicken embryo,[4]; [20],5
same,number of malformation chicken embryo,[4]; [20],0
same,weights: embryo,[4]; [20],23.88 ± 2.02 g
same,weights: heart,[4]; [20],0.20 ± 0.03 g
same,weights: liver,[4]; [20],0.50 ± 0.09 g
same,LSI (liver somatic index),[4]; [21],2.05 ± 0.44%
same,REEW (ratio of embryo to egg weight),[4]; [21],0.41 ± 0.049
same,malformation rate,[4]; [21],0.0%
same,mortality rate,[4]; [21],40.0%
same,number of dead chicken embryo,[4]; [21],4
same,number of malformation chicken embryo,[4]; [21],0
same,weights: embryo,[4]; [21],21.96 ± 0.73 g
same,weights: heart,[4]; [21],0.17 ± 0.01 g
same,weights: liver,[4]; [21],0.46 ± 0.10 g
same,binding affinity for ERβ,[5],87%
same,MI,"[6]; TA98 +S9, 0.5 pmol/plate",1.1
same,number of revertants/plate (M ± SD),"[6]; TA98 +S9, 0.5 pmol/plate",26 ± 13 revertants/plate
same,MI,"[6]; TA98 +S9, 5 pmol/plate",1.0
same,number of revertants/plate (M ± SD),"[6]; TA98 +S9, 5 pmol/plate",23 ± 14 revertants/plate
same,MI,"[6]; TA98 +S9, 50 pmol/plate",1.2
same,number of revertants/plate (M ± SD),"[6]; TA98 +S9, 50 pmol/plate",28 ± 16 revertants/plate
same,MI,"[6]; TA98 +S9, 5 × 10^–2 pmol/plate",1.2
same,number of revertants/plate (M ± SD),"[6]; TA98 +S9, 5 × 10^–2 pmol/plate",28 ± 5 revertants/plate
same,MI,"[6]; TA98 +S9, 5 × 10^–3 pmol/plate",1.2
same,number of revertants/plate (M ± SD),"[6]; TA98 +S9, 5 × 10^–3 pmol/plate",28 ± 10 revertants/plate
same,MI,"[6]; TA98 +S9, 5 × 10^–4 pmol/plate",1.0
same,number of revertants/plate (M ± SD),"[6]; TA98 +S9, 5 × 10^–4 pmol/plate",24 ± 8 revertants/plate
same,MI,"[6]; TA98 +S9, 5 × 10^–5 pmol/plate",0.8
same,number of revertants/plate (M ± SD),"[6]; TA98 +S9, 5 × 10^–5 pmol/plate",19 ± 6 revertants/plate
same,MI,"[6]; TA98 -S9, 0.5 pmol/plate",0.7
same,number of revertants/plate (M ± SD),"[6]; TA98 -S9, 0.5 pmol/plate",15 ± 1 revertants/plate
same,MI,"[6]; TA98 -S9, 5 pmol/plate",0.8
same,number of revertants/plate (M ± SD),"[6]; TA98 -S9, 5 pmol/plate",18 ± 6 revertants/plate
same,MI,"[6]; TA98 -S9, 50 pmol/plate",0.6
same,number of revertants/plate (M ± SD),"[6]; TA98 -S9, 50 pmol/plate",13 ± 4 revertants/plate
same,MI,"[6]; TA98 -S9, 5 × 10^–2 pmol/plate",0.7
same,number of revertants/plate (M ± SD),"[6]; TA98 -S9, 5 × 10^–2 pmol/plate",16 ± 2 revertants/plate
same,MI,"[6]; TA98 -S9, 5 × 10^–3 pmol/plate",0.5
same,number of revertants/plate (M ± SD),"[6]; TA98 -S9, 5 × 10^–3 pmol/plate",11 ± 1 revertants/plate
same,MI,"[6]; TA98 -S9, 5 × 10^–4 pmol/plate",0.6
same,number of revertants/plate (M ± SD),"[6]; TA98 -S9, 5 × 10^–4 pmol/plate",13 ± 6 revertants/plate
same,MI,"[6]; TA98 -S9, 5 × 10^–5 pmol/plate",0.7
same,number of revertants/plate (M ± SD),"[6]; TA98 -S9, 5 × 10^–5 pmol/plate",15 ± 4 revertants/plate
same,Ames test outcome (signs of mutagenicity),"[7]; 5 × 10^–5 to 50 pmol/plate, with or without S9",did not significantly increase numbers at any strains and test concentrations; also recorded: did not demonstrate such a sign
same,max MI value,[7]; highest MI from test range 5 × 10^–5 to 50 pmol/plate,1.2
same,developmental toxicity in zebrafish model,[8]; at 1–50 μM,showing developmental toxicity
same,survival rate for zebrafish embryos,[8]; exposure at 0.025 to 0.1 mM,significantly decreased the survival rate
same,MI,"[9]; TA100 +S9, 0.5 pmol/plate",1.0
same,number of revertants/plate (M ± SD),"[9]; TA100 +S9, 0.5 pmol/plate",307 ± 7 revertants/plate
same,MI,"[9]; TA100 +S9, 5 pmol/plate",0.9
same,number of revertants/plate (M ± SD),"[9]; TA100 +S9, 5 pmol/plate",301 ± 13 revertants/plate
same,MI,"[9]; TA100 +S9, 50 pmol/plate",0.9
same,number of revertants/plate (M ± SD),"[9]; TA100 +S9, 50 pmol/plate",296 ± 11 revertants/plate
same,MI,[9]; [22],1.0
same,number of revertants/plate (M ± SD),[9]; [22],308 ± 8 revertants/plate
same,MI,[9]; [23],1.0
same,number of revertants/plate (M ± SD),[9]; [23],313 ± 11 revertants/plate
same,MI,[9]; [24],0.9
same,number of revertants/plate (M ± SD),[9]; [24],301 ± 4 revertants/plate
same,MI,[9]; [25],0.9
same,number of revertants/plate (M ± SD),[9]; [25],294 ± 6 revertants/plate
same,MI,"[9]; TA100 -S9, 0.5 pmol/plate",1.0
same,number of revertants/plate (M ± SD),"[9]; TA100 -S9, 0.5 pmol/plate",103 ± 10 revertants/plate
same,MI,"[9]; TA100 -S9, 5 pmol/plate",0.9
same,number of revertants/plate (M ± SD),"[9]; TA100 -S9, 5 pmol/plate",96 ± 4 revertants/plate
same,MI,"[9]; TA100 -S9, 50 pmol/plate",0.8
same,number of revertants/plate (M ± SD),"[9]; TA100 -S9, 50 pmol/plate",80 ± 12 revertants/plate
same,MI,[9]; [26],0.9
same,number of revertants/plate (M ± SD),[9]; [26],97 ± 11 revertants/plate
same,MI,[9]; [27],1.0
same,number of revertants/plate (M ± SD),[9]; [27],100 ± 11 revertants/plate
same,MI,[9]; [28],0.9
same,number of revertants/plate (M ± SD),[9]; [28],94 ± 8 revertants/plate
same,MI,[9]; [29],1.0
same,number of revertants/plate (M ± SD),[9]; [29],98 ± 6 revertants/plate
same,concentration of maximum proliferative activity in MCF-7 cells,[10],10^–6 M
same,binding affinity for ERα,[11],4%
